According to paper PMC11613628 (Journal of Medicinal Chemistry, 2024):
“Also recorded” adds a separate entry of the source. Read-outs that look alike come from different tables or passages of the source. Where a SMILES comes first, the peptide text is derived from it. Bridges are numbered along the chain shown (N, C = ends). [ ]: non-standard residue; d: D form. Tyr(SO2F) = N[C@@H](Cc1ccc(OS(=O)(=O)F)cc1)C(=O)O; S5 = C=CCCC[C@](C)(N)C(=O)O

Assays:
[1] = molecular target: hMcl-1(172–323) His224Ala (Homo sapiens, UniProt Q07820, H224A); assay: SDS gel electrophoresis, His224Ala mutant; format: binding; settings: 100 μM compound, 7 h
How it was run: (§1)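 Wild-type, His224Ala, His252Ala or Lys234Ala hMcl-1(172–323) (10 μM) was incubated with or without 100 μM test agent in 50 mM phosphate pH 7.5, 150 mM NaCl, 1% DMSO. Samples ran on 12% Bis-Tris SDS-PAGE with MOPS running buffer and protein stain. Mutants were sampled at 7 h. Wild type was also sampled over a time course, and complex formation was estimated qualitatively from the gel.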

[2] = molecular target: T1, hMcl-1(172–323) (Homo sapiens, UniProt Q07820); assay: SDS gel electrophoresis, covalent adduct formation; format: binding; settings: 10 μM protein, 100 μM compound
How it was run: as §1

[3] = molecular target: hMcl-1(172–323) Lys234Ala (Homo sapiens, UniProt Q07820, K234A); assay: SDS gel electrophoresis, Lys234Ala mutant; format: binding; settings: 100 μM compound, 7 h
How it was run: as §1

[4] = molecular target: hMcl-1(172–323) His252Ala (Homo sapiens, UniProt Q07820, H252A); assay: SDS gel electrophoresis, His252Ala mutant; format: binding; settings: 100 μM compound, 7 h
How it was run: as §1

[5] = molecular target: His224Ala hMcl-1(172–323) (Homo sapiens, UniProt Q07820, H224A); assay: LC-MS analysis of covalent complex, His224Ala mutant; format: binding; settings: 10 μM protein, 100 μM compound, 7 h
[6] = molecular target: T1, hMcl-1(172–323); assay: LC-MS analysis of covalent complex; format: binding; settings: 10 μM protein, 100 μM compound, 7 h, room temperature
[7] = molecular target: T2, 6×His-tagged hMcl-1(172–323) (Homo sapiens, UniProt Q07820); assay: DELFIA displacement assay; format: binding
How it was run: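 6×His-tagged hMcl-1(172–323) (16 nM) in a heterogeneous DELFIA format. The test agent displaces a biotinylated BIM BH3 reference peptide. Test agent was preincubated with protein for a fixed time (2 h for the peptide series) before dose–response measurement. IC50 was taken from the dose–response curves, and the ratio line is the ratio of these IC50 values.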

[8] = Chemical stability in aqueous buffer by 1D 1H and 19F NMR; format: physicochemical; settings: 100 μM in 50 mM phosphate pH 7.5, 150 mM NaCl; up to 48 h
How it was run: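 Test compound at 100 μM in 50 mM phosphate pH 7.5, 150 mM NaCl. 1D 1H spectra were collected at set time points, and 19F 1D spectra were recorded in the same buffer at various time points on a 600 MHz instrument. Stability was judged from changes in the spectra over time.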

[9] = Plasma stability by 1D 1H NMR; format: in vitro ADME; settings: human plasma in PBS
[10] = system: 6×His-hBfl-1(1–149); assay: DELFIA displacement assay against hBfl-1; format: binding, human; settings: same experimental conditions as the hMcl-1 DELFIA assay
[11] = molecular target: hMcl-1 (Homo sapiens, UniProt Q07820); assay: Kinetic measurements with the DELFIA assay; format: binding
How it was run: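 In the DELFIA format, wells with 16 nM Mcl-1 and 1:2000 Eu–N1 anti-6×His antibody were incubated 2 h, then with test compound for 0, 2, 5, 10, 20 and 40 min. Wells were washed three times and given enhancement solution for 10 min, then Eu fluorescence was read (excitation 340, emission 615). kobs came from the slope of % inhibition versus time, plotted against concentration and fitted hyperbolically to give KI and kinact.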

[12] = molecular target: T2, 6×His-tagged hMcl-1(172–323); settings: against hMcl-1; previously identified minimal binding peptide; cited from earlier work

T1 sequence (Q07820 172-323): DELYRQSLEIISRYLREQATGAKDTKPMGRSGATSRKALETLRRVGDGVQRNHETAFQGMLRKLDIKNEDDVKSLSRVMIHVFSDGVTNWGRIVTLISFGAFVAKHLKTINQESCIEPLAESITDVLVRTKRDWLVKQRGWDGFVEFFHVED
T2 sequence (Q07820 172-323): as above
Sequence of His224Ala hMcl-1(172–323) (Q07820 172-323 H224A): as the sequence (Q07820 172-323) above, with H53A counted along it
Sequence of hMcl-1(172–323) His252Ala (Q07820 172-323 H252A): as the sequence (Q07820 172-323) above, with H81A counted along it
Sequence of hMcl-1 (Q07820 172-323): as the sequence (Q07820 172-323) above
Sequence of hMcl-1(172–323) His224Ala (Q07820 172-323 H224A): as the sequence (Q07820 172-323) above, with H53A counted along it
Sequence of hMcl-1(172–323) Lys234Ala (Q07820 172-323 K234A): as the sequence (Q07820 172-323) above, with K63A counted along it

Row | Compound | band shift (stable adduct) [1] | band shift (stable adduct) ([2]; 7 h incubation) | band shift (stable adduct) [3] | band shift (stable adduct) [4] | covalent adduct by mass spectrometry [5] | covalent adduct by mass spectrometry [6] | IC50 [7] [nM] | chemical stability in aqueous buffer [8] | time to approximately 50% complex formation ([2]; qualitative from gel) [h] | time to complete (or nearly complete) adduct formation ([2]; qualitative from gel) [h] | plasma stability ([9]; 8 h) | remaining after incubation in plasma ([9]; 24 h) [%] | times less active against hBfl-1(1–149) than hMcl-1 [10] [times] | kinact/KI [11] [M⁻¹ s⁻¹] | IC50 [12] [nM]
1 | CC[C@H](C)[C@H](NC(C)=O)C(=O)N[C@@H](C)C(=O)N[C@@H](CCC(=O)O)C(=O)N[C@@H](CCC(N)=O)C(=O)N[C@@H](CC(C)C)C(=O)N[C@@H](CCCNC(=N)N)C(=O)N[C@@H](CCCNC(=N)N)C(=O)N[C@H](C(=O)NCC(=O)N[C@@H](CC(=O)O)C(=O)N[C@@H](CCCNC(=N)N)C(=O)N[C@@H](Cc1ccc(OS(=O)(=O)F)cc1)C(N)=O)[C@@H](C)CC [compound 6] (Ac-IAEQLRRIGDR[Tyr(SO2F)]-NH2) | not with the His224Ala mutant | band shift | band shifts | band shifts | no MW increase was observed | forms a stable 1:1 complex | 8.1 | – | – | – | – | – | – | – | –
2 | CC[C@H](C)[C@H](NC(C)=O)C(=O)N[C@@H](C)C(=O)N[C@@]1(C)CCC/C=C\CCC[C@@](C)(C(=O)N[C@H](C(=O)NCC(=O)N[C@@H](CC(=O)O)C(=O)N[C@@H](CCCNC(=N)N)C(=O)N[C@@H](Cc2ccc(OS(=O)(=O)F)cc2)C(N)=O)[C@@H](C)CC)NC(=O)[C@H](CCCNC(=N)N)NC(=O)[C@H](CC(C)C)NC(=O)[C@H](CCC(N)=O)NC1=O [compound 9] (Ac-IA[S5]QLR[S5]IGDR[Tyr(SO2F)]-NH2; staple (Z) 3-7) | – | – | – | – | could not form a covalent adduct | corresponding to the anticipated mass of the covalent adduct | 5.8 ± 0.9 | No significant spectral changes were observed; also recorded: did not observe any degradation | ~1 | ≤ 4 | remains mostly intact | ~40 | ~160 | 67000 ± 3e+07 | –
3 | IAEQLRRIGDRF | – | – | – | – | – | – | – | – | – | – | – | – | – | – | 250
